# Only some compounds are listed: those with a hit (about 3.5% of all), similar ones and a draw of the others.
# RGS4 inh = human RGS4 inhibition | 310,000 compounds, 0.45% hits | AID 463165 | B-score at 10 µM | HEK293 M3R/RGS4 inducible, Fluo-4 calcium flux; active compounds read high; triggered by carbachol at its EC20 | P49798;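 active = B-score, a plate-corrected calcium signal, over three deviations above library mean, with baseline fluorescence within five deviations of library mean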;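 note: RGS4 expression induced by doxycycline in cells with stable M3 receptor; B-score is computed from the integrated fluorescence ratio over baseline after carbachol; higher B-score means a larger calcium signal and so more RGS4 inhibition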
# Target sequence (P49798 whole entry, looked up): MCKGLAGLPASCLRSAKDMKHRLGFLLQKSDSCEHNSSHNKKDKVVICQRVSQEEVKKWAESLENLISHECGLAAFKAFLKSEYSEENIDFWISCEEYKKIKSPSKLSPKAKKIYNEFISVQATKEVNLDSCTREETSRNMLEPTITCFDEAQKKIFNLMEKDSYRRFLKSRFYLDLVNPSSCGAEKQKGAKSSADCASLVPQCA
# RGS4 pot = RGS4 potentiation or activation; HEK293 M3R/inducible RGS4, carbachol calcium flux Fluo4; active compounds read low; 310,000 compounds, 0.92% hits; B-score at 10 µM;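 active = B-score of the integrated calcium signal more than 4 SD below the library mean, with starting fluorescence not abnormally high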;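 note: negative B-score means reduced calcium response which marks RGS4 activation or potentiation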
#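 Test system: HEK293 cells with stable M3R and inducible RGS4; also added: carbachol at ECmax as muscarinic agonist stimulus; schedule: dye loading 30 min 37 °C, buffer rest 30 min RT; technique: kinetic calcium fluorescence imaging with Fluo4-AM dye, 2 µM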
# MrgX1 PAM = human MrgX1 positive allosteric modulation, primary screen. Q96LB2. MrgX1-HEK293, Fluo-4 calcium flux, FDSS; active compounds read high. B-score at 10 µM. 310,000 compounds, 0.63% hits. AID 588675;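 active = plate-corrected calcium response at least 3 library SD above typical, normal starting fluorescence, not activating the receptor alone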;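 note: compound read alongside a low EC10 to EC30 dose of BAM8-22 agonist; peak minus trough fluorescence over baseline measured at the second addition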
# Target sequence (Q96LB2 whole entry, looked up): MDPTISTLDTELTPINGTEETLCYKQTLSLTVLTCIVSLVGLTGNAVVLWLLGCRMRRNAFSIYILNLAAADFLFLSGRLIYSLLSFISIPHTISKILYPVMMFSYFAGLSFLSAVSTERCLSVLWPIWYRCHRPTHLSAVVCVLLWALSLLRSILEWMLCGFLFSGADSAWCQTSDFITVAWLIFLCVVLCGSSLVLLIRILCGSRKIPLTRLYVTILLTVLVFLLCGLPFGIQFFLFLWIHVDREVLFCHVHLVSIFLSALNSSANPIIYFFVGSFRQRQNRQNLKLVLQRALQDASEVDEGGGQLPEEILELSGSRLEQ
# MrgX1 ag = human MrgX1 receptor agonism, primary screen | AID 588627 | B-score at 10 µM | 310,000 compounds, 0.44% hits | MrgX1-HEK293 cells, Fluo-4 calcium fluorescence, agonist mode; active compounds read high;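 active = calcium response B-score plate-corrected fluorescence ratio at least 3 library SD, with starting fluorescence B-score inside 5 SD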
#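 Material: MrgX1-expressing HEK293 cells; input: 15,000 cells per well; doses: test compound given as first of three sequential additions; schedule: overnight plating before 1 h dye loading; technique: Fluo-4 NW calcium-flux fluorescence, kinetic read; evaluation: baseline-normalised fluorescence change ratio, B-scored; control set: plate-wise positive and negative controls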
# MrgX1 antag = antagonists of human MrgX1 receptor | AID 588676 | B-score at 10 µM | MRGX1-HEK293 calcium flux, Fluo-4, BAM8-22 antagonism; active compounds read low | 310,000 compounds, 1.3% hits;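 active = calcium-response B-score plate-corrected more than 3 library SD below zero, starting fluorescence within 5 deviations, no agonist response on first addition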;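 note: peak minus trough fluorescence over baseline after final BAM8-22 challenge near maximal dose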
# Hits are given with their value; - = inactive; . = not tested or not shown.
SMILES,RGS4 inh,RGS4 pot,MrgX1 PAM,MrgX1 ag,MrgX1 antag
COc1ccccc1NS(=O)(=O)c1ccc(O)c(C(=O)OCc2cccc([N+](=O)[O-])c2)c1,-,-,-,-,-6.5
O=C(Nc1cccc(C(F)(F)F)c1)N1CCC(c2nc(-c3ccc(F)cc3)no2)CC1,-,-9.3,-,-,-
O=C(Cn1c(=O)c2cccn2c2cccnc21)N1CCN(c2ccccc2F)CC1,-,-,-,-,-
Cc1nnc(SC(=O)N2c3ccccc3Sc3ccccc32)s1,-,-7,-,-,-
O=C(O)c1ccc(/C=N/NC(=O)C2CC2(c2ccccc2)c2ccccc2)cc1 (stereo not given),-,-,-,-,-5.7
Cc1cccc(C(=O)NC(=S)NNC(=O)c2ccc(Cl)cc2)c1,-,-,18,-,-
COC(=O)c1cc(S(=O)(=O)N2CCOCC2)c(Cl)cc1N1CCOCC1,-,-,-,-,-
COc1ccc(/C=N/NC(=O)NC23CC4CC(CC(C4)C2)C3)c(OC)c1,-,-,6.9,-,-
O=C(NC1=NCCS1)c1ccc(Cl)c(S(=O)(=O)N2CCc3ccccc32)c1,-,-,-,-,-
Cc1ccccc1NC(=O)C(C)n1c2ccccc2c2nc(=O)cc(C)n21 (stereo not given),-,-,-,-,-
COc1cccc(CNc2ccc(F)c([N+](=O)[O-])c2)c1O,-,-,18,-,-
Cc1cnc(NC(=O)CCNC(=O)c2ccc([N+](=O)[O-])cc2)s1,-,-,-,-,-
COc1ccc(CN2CCCC(C(=O)N3CCCCC3)C2)cc1OC (stereo not given),-,-,-,-,-
CN(C(=O)c1ccncc1)c1ccccc1,-,-,-,-,-
CCOc1cc2[nH]c(=O)n(CCCC(=O)N(C)Cc3ccccc3)c(=O)c2cc1OCC,-,-,7.9,-,-
CCCNC(=O)c1nc(C)n(-c2ccc([N+](=O)[O-])cc2)n1,-,-,-,-,-
CCOC(=O)c1c(N2C(=O)Nc3ccccc3N2O)sc2c1CCCC2,-,-,-,37,-
Cc1c(-n2cc(C(=O)c3cc(F)ccc3O)cc(C#N)c2=O)c(=O)n(-c2ccccc2)n1C,-,-,6.7,-,-
COCCNc1oc(/C=C/c2ccccc2OC)nc1S(=O)(=O)c1ccccc1,-,-,6.9,-,-
Cn1ccc(NC(=O)Nc2cccc([N+](=O)[O-])c2)n1,-,-,-,-,-
C#CCOCCOCCOCCNc1nc(N2CCN(C(=O)CCCCCCCCCCNC(=O)[C@H](CCCCN)n3cc(CCO)nn3)CC2)nc(N2CCN(C(=O)CCCCCCCCCCNC(=O)[C@H](CCCCN)n3cc(CCO)nn3)CC2)n1,.,.,-,-,-
O=C(NCC(=O)N1CCOCC1)c1ccccc1,-,-,-,-,-
O=C(N1CCOCC1)N1CCN(C(c2ccccc2)c2ccccc2)CC1,-,-,-,-,-
O=C(Nc1ccccc1-c1ccccc1)NC1CC2CCCC(C1)N2Cc1ccc(F)cc1 (stereo not given),-,-10,-,-,-
CCOC(=O)N1CCN(CC(=O)Nc2sc(CC)cc2C(=O)c2ccc(OC)cc2)CC1,-,-,-,-,-
SMILES,RGS4 inh,RGS4 pot,MrgX1 PAM,MrgX1 ag,MrgX1 antag
Cc1sc(NC(=O)c2oc3ccccc3c2C)c(C#N)c1C,-,-,-,-,-
Cc1ccc(C(CNS(=O)(=O)c2ccc(Br)cc2)N2CCN(C)CC2)cc1 (stereo not given),-,-,-,-,-
CCC(c1nnnn1Cc1ccco1)N(Cc1ccccc1OC)Cc1cc2cc(C)ccc2[nH]c1=O (stereo not given),-,-,-,-,-
CCOC(=S)SCC(=O)N1CCc2ccccc2C1C1C(=O)CCCC1=O (stereo not given),-,-,-,-,-
Cc1ccc(NC(=O)CCC(=O)NNC(=O)Nc2cccc(Cl)c2)c(C)c1,-,-,-,-,-
CC(C)CN1C(=O)/C(=C(/C#N)C(=O)NC2CCCCC2)c2ccccc21,-,-,8.17,-,-
C=CCN1C(=O)C2(OCCCO2)c2cc(Cl)ccc21,-,-,-,-,-
COc1ccc(/C=C2\SC(=S)N(NS(=O)(=O)c3ccccc3)C2=O)c(OC)c1,-,-7.5,-,-,-8.7
CN1CCC(N(C)CC(=O)Nc2ccc3c(c2)OC(F)(F)O3)CC1,-,-7.4,-,-,-
Cc1noc(C(F)(F)F)c1C(=O)NNC(=O)c1ccccc1,-,-,-,-,-
COc1cc(/C=C/C(=O)NC(=O)c2ccccc2O)ccc1O,-,-,12.4,-,-
Cc1nn(-c2ccc(Cl)cc2)c(Cl)c1/C=N/NC(=O)c1ccc(NS(=O)(=O)c2cccs2)cc1,-,-,13,-,-
Cc1cccc(-n2ncc3c(NCc4ccc5c(c4)OCO5)ncnc32)c1,-,-,-,-,-
O=C(Nc1nnc(SCC(=O)N2CCCC2)s1)C1CC(=O)N(c2ccc(F)cc2)C1 (stereo not given),-,-,-,-,-
COC(=O)CC1C(=O)NCCN1C(=O)c1cc(OC)c(OC)cc1OC (stereo not given),-,-,-,-,-
OC(CC#CCN1CCCC1)(c1ccccc1)c1ccccc1,-,-,-,-,-
C=C(C)[C@@H]1CCC2(C(=O)O)CC[C@]3(C)[C@H](CC[C@@H]4[C@@]5(C)CCC(=O)C(C)(C)[C@@H]5CC[C@]43C)[C@@H]12 (stereo not given in full),-,-,-,-,-8.3
O=C(COc1ccc(Cl)cc1Cl)N1CCN(c2ccccn2)CC1,-,-,-,-,-
COc1cc(/C=C(\C#N)c2ccccn2)cc(OC)c1O,-,-,-,50.7,-
ClCC1=Nc2cccc3cccc(c23)N1,8.65,-,-,-,-
O=S(=O)(c1cccc(-c2csc(N/N=C/c3ccco3)n2)c1)N1CCOCC1,-,-8.6,-,-,-
NS(=O)(=O)c1ccc(CCNC(=O)C2CCN(S(=O)(=O)c3ccc(Br)s3)CC2)cc1,-,-,-,-,-
O=[N+]([O-])/C=C/c1cc2ccccc2[nH]1,-,-,-,41,-
CCC1(C(=O)c2ccccc2)C(c2ccc([N+](=O)[O-])cc2)C1(C(=O)OC)C(=O)OC (stereo not given),-,-,-,27,-
COc1ccc(CC(=O)Nc2cccc(/C(C)=N/NC(=O)C3(C)CC3(Br)Br)c2)cc1 (stereo not given),-,-9.3,-,-,-
SMILES,RGS4 inh,RGS4 pot,MrgX1 PAM,MrgX1 ag,MrgX1 antag
Cc1cccn2c(=O)c(C(=O)NC3CCCCC3C)c(O)nc12 (stereo not given),-,-,-,-,-
CCCC1(c2ccccc2)NC(=O)N(CC(=O)NCc2ccc(OC)cc2)C1=O (stereo not given),-,-,-,-,-
Cc1nc2ccccc2c(=O)n1CCN1CCOCC1,-,-7.4,-,-,-
O=C(O)c1cc([N+](=O)[O-])ccc1N1CCC(Cc2ccccc2)CC1,-,-,-,40,-
COc1cc(N2CCCC2)c(OC)cc1/C=C(/C#N)c1cccc(F)c1,-,-,-,-,-11
CCCCc1nc2cc(C(=O)N3CCCC(OCCC)C3)ccc2o1 (stereo not given),-,-,-,-,-
CCCCc1ccc(/C=C2\C(=O)c3ccccc3C(O)=C2C(=O)OCC)cc1,-,-,-,-,-10

# Screens (PubChem BioAssay)
